Publication PMC4788712 (Acta Pharmaceutica Sinica. B, 2015)
Values joined by “and” are separate entries in the source; they are usually repeats but may differ in a detail not shown here. Equal values may be shown once. Read-outs that look alike come from different tables or passages of the source.

Columns and labels:
[1] = Plasma pharmacokinetics after a single oral dose of AZT; assay type: in vivo, human; details: for Plasma concentration of the phosphorylated metabolites: after single oral dose 600 mg AZT
Summary of the method: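 Open-label study in 12 healthy Chinese men (20–28 y) after an overnight fast of at least 12 h. Each took a single 600 mg oral dose of test compound with 240 mL water, with standardized meals at 4 and 10 h. Heparinized blood (20 mL) was drawn by antecubital catheter predose and at 0.5–10 h. Plasma was stored at –20 °C and assayed by validated LC–MS/MS (C18; 0.2% formic acid/methanol), LLOQ 0.1125 pg/μL.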

[2] = Safety and tolerability in healthy subjects; assay type: in vivo, human
Summary of the method: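 Open-label, single-dose study in 12 screened healthy Chinese men, negative for hepatitis and HIV. After an overnight fast of at least 12 h, each took 600 mg orally with 240 mL water, with standardized meals at 4 and 10 h. Safety was assessed in all completers under prolonged bed rest, extended stay in the clinical unit, and enhanced clinical monitoring and nursing.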

[3] = assay type: in vivo, human; details: for AUC0-t / AUC0-∞ / MRT0-t / MRT0-∞ / t1/2: in hPBMCs, single oral dose 600 mg AZT, mean±SD, n=12; for MRT inf / MRT last / half-life: male, human, peripheral blood mononuclear cells (hPBMCs), po, 600 mg
[4] = liver or heart mitochondria; cited from earlier work
[5] = single oral dose 600 mg AZT, 12 subjects

SMILES	AUC0-t [3]	AUC0-∞ [3] [ng⋅h/10^6 cell]	MRT inf [3] [h]	MRT last [3] [h]	half-life [3] [h]	Plasma concentration of the phosphorylated metabolites [1]	MRT0-t [3] [h]	MRT0-∞ [3] [h]	t1/2 [3] [h]	also measured
Cc1cn([C@H]2C[C@H](N=[N+]=[N-])[C@@H](CO)O2)c(=O)[nH]c1=O [AZT, 3'-azido-3'-deoxythymidine]	0.371±0.193 ng⋅h/10^6 cell	0.396±0.189	14.9 ± 32.4	4.94 ± 19.3	2.49 ± 0.638					AUC0-t ([1]; male, human, po, 600 mg): 7050 ± 1280 ng·h/mL; AUC(0-inf) ([1]; male, human, po, 600 mg): 7170 ± 1270 ng·h/mL; Cmax ([1]; male, human, po, 600 mg): 3510 ± 363 ng/mL; MRT inf ([1]; male, human, po, 600 mg): 2.4 ± 0.216 h; MRT last ([1]; male, human, po, 600 mg): 2.2 ± 0.253 h; Vd/F ([1]; male, human, po, 600 mg): 264 ± 162 L; half-life ([1]; male, human, po, 600 mg): 2.02 ± 0.946 h; CL/F ([1]; single oral dose 600 mg AZT, mean±SD, n=12): 86.092 ± 14.962 L/h; Hypersensitivity to AZT ([2]; 12 subjects): None of the 12 subjects had hypersensitivity; Tolerability ([2]; single oral dose 600 mg AZT, 12 healthy Chinese male subjects): well tolerated; Reported ADR: headache [2, 5]: one report; Reported ADR: nausea [2, 5]: one report
Cc1cn([C@H]2C[C@H](N=[N+]=[N-])[C@@H](CO[P@](=O)(O)O[P@](=O)(O)OP(=O)(O)O)O2)c(=O)[nH]c1=O [AZT-TP, 5′-AZT triphosphate]	0.223±0.043 ng⋅h/10^6 cell	0.279±0.069	6.33 ± 1.14	3.87 ± 0.235	4.24 ± 0.977	not present in measurable levels				Detection of AZT-TP during incubation in mitochondria [4]: No AZT-TP was detected
Cc1cn([C@H]2C[C@H](N=[N+]=[N-])[C@@H](COP(=O)(O)OP(=O)(O)O)O2)c(=O)[nH]c1=O [AZT-DP, AZT diphosphate]	0.345±0.055 ng⋅h/10^6 cell	0.615±0.161				not present in measurable levels	0.792 ± 12.028	14.270 ± 6.350	8.285 ± 2.840	
Cc1cn([C@H]2C[C@H](N=[N+]=[N-])[C@@H](COP(=O)(O)O)O2)c(=O)[nH]c1=O [AZT-MP, AZT monophosphate]	2.548 ng⋅h/10^6 cell and 2.548±0.656 ng⋅h/10^6 cell	6.343±2.964				not present in measurable levels	4.190 ± 0.347	18.715 ± 12.856	13.428 ± 9.611	
